Measured values taken from ChEMBL document CHEMBL1133664, “Synthesis and evaluation of hydroxylated polyamine analogues as antiproliferatives” (J Med Chem, 2000).

Experiments:
[1] = tested on: S-adenosylmethionine decarboxylase (Mus musculus); experiment: Effect of compound on S-Adenosyl-methionine decarboxylase in L1210 cells; set-up: unit not given here
L1210 [2] = experiment: Putrescine(PUT) levels in L1210 cells after 48 hr of treatment with the compound at the dose of 10 uM; assay type: functional, Mus musculus
Summary of the method: (§1)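 Log-phase L1210 cells treated 48 h, washed twice in ice-cold incomplete medium, extracted with 0.6 N perchloric acid and freeze-fractured three times. Polyamines are quantified by HPLC. PUT, SPD and SPM are expressed as percent of untreated control.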

[3] = biological target: T1, Ornithine decarboxylase (Mus musculus) (UniProt P00860); experiment: Effect of compound on Ornithine decarboxylase (ODC) […] in L1210 cells; assay type: cell-based
T1 sequence (whole entry): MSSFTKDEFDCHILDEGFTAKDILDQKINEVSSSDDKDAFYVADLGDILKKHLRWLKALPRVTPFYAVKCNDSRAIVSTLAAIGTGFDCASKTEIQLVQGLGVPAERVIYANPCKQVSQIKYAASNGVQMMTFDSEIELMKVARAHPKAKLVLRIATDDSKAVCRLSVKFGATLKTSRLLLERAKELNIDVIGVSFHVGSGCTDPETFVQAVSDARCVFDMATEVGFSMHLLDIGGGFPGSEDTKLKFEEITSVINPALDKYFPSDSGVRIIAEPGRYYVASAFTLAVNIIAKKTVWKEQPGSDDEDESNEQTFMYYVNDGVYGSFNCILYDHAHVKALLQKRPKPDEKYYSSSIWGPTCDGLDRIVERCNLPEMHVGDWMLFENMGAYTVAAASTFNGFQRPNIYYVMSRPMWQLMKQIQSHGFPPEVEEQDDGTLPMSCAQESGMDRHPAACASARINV
Summary of the method: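 L1210 cells treated 4 h at 1 µM, with an additional arm at 10 µM for 4 h. ODC activity is expressed as percent of untreated control. Each run includes untreated cells as negative control and a DEHSPM-treated positive control. Values are the mean of at least three experiments.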

L1210 [4] = experiment: Spermidine(SPD) levels in L1210 cells after 48 hr of treatment with the compound at the dose of 2 uM; assay type: functional, Mus musculus
Summary of the method: as §1

L1210 [5] = experiment: Growth uM after 48 hours; assay type: functional, cell-based; settings: Mus musculus, L1210, 48 h
L1210 [6] = experiment: Putrescine(PUT) levels in L1210 cells after 48 hr of treatment with the compound at the dose of 2 uM; assay type: functional, Mus musculus
Summary of the method: as §1

L1210 [7] = experiment: Effect of compound on Spermidine/Spermine N'-Acetyltransferase(SSAT) in L1210 cells; assay type: cell-based
Summary of the method: (§2)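 L1210 cells treated 48 h at 10 µM, or 2 µM for DENSPM. SSAT is quantified as [14C]-N1-acetylspermidine formed from spermidine and [14C]acetyl-CoA. Values are the mean of at least three experiments.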

L1210 [8] = experiment: Spermine(SPM) levels in L1210 cells after 48 hr of treatment with the compound at the dose of 10 uM; assay type: functional, Mus musculus
Summary of the method: as §1

L1210 [9] = experiment: Spermine(SPM) levels in L1210 cells after 48 hr of treatment with the compound at the dose of 2 uM; assay type: functional, Mus musculus
Summary of the method: as §1

L1210 [10] = experiment: Ki was estimated by competitive inhibition of [3H]SPD transport by L1210 cells; assay type: functional, cell-based, Mus musculus
Summary of the method: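 L1210 cells incubated 20 min at 37 °C in medium with 1-10 µM [3H]spermidine, alone or with 10, 25 or 50 µM analogue. Cells are then washed with cold medium containing 1 mM SPD, digested in NaOH at 60 °C and counted by scintillation. Ki is taken from substrate-competitive inhibition kinetics; values are means of two or three experiments.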

L1210 [11] = experiment: Spermidine(SPD) levels in L1210 cells after 48 hr of treatment with the compound at the dose of 10 uM; assay type: functional, Mus musculus
Summary of the method: as §1

L1210 [12] = experiment: Growth uM after 96 hours; assay type: functional, cell-based; settings: Mus musculus, L1210, 96 h
L1210 [13] = experiment: Spermine(SPM) levels in L1210 cells after 48 hr of treatment with the compound at the dose of 200 uM; assay type: functional, Mus musculus
Summary of the method: as §1

L1210 [14] = experiment: Putrescine(PUT) levels in L1210 cells after 48 hr of treatment with the compound at the dose of 200 uMicroM; assay type: functional, Mus musculus
Summary of the method: as §1

L1210 [15] = experiment: Spermidine(SPD) levels in L1210 cells after 48 hr of treatment with the compound at the dose of 200 uM; assay type: functional, Mus musculus
Summary of the method: as §1

L1210 [16] = experiment: Spermine(SPM) levels in L1210 cells after 48 hr of treatment with the compound at the dose of 40 uM; assay type: functional, Mus musculus
Summary of the method: as §1

L1210 [17] = experiment: Spermidine(SPD) levels in L1210 cells after 48 hr of treatment with the compound at the dose of 40 uM; assay type: functional, Mus musculus
Summary of the method: as §1

L1210 [18] = experiment: Putrescine(PUT) levels in L1210 cells after 48 hr of treatment with the compound at the dose of 40 uM; assay type: functional, Mus musculus
Summary of the method: as §1

L1210 [19] = experiment: Spermine(SPM) levels in L1210 cells after 48 hr of treatment with the compound at the dose of 0.15 uM; assay type: functional, Mus musculus
Summary of the method: as §1

L1210 [20] = experiment: Spermidine(SPD) levels in L1210 cells after 48 hr of treatment with the compound at the dose of 0.15 uM; assay type: functional, Mus musculus
Summary of the method: as §1

L1210 [21] = experiment: Spermine(SPM) levels in L1210 cells after 48 hr of treatment with the compound at the dose of 0.75 uM; assay type: functional, Mus musculus
Summary of the method: as §1

L1210 [22] = experiment: Putrescine(PUT) levels in L1210 cells after 48 hr of treatment with the compound at the dose of 0.15 uM; assay type: functional, Mus musculus
Summary of the method: as §1

L1210 [23] = experiment: Putrescine(PUT) levels in L1210 cells after 48 hr of treatment with the compound at the dose of 0.75 uM; assay type: functional, Mus musculus
Summary of the method: as §1

L1210 [24] = experiment: Spermidine(SPD) levels in L1210 cells after 48 hr of treatment with the compound at the dose of 0.75 uM; assay type: functional, Mus musculus
Summary of the method: as §1

L1210 [25] = experiment: Spermidine(SPD) levels in L1210 cells after 48 hr of treatment with the compound at the dose of 100 uM; assay type: functional, Mus musculus
Summary of the method: as §1

L1210 [26] = experiment: Putrescine(PUT) levels in L1210 cells after 48 hr of treatment with the compound at the dose of 100 MicroM; assay type: functional, Mus musculus
Summary of the method: as §1

L1210 [27] = experiment: Effect of compound on Spermidine/Spermine N'-Acetyltransferase (SSAT) in L1210 cells; assay type: cell-based
Summary of the method: as §2

L1210 [28] = experiment: Growth inhibition of L1210 cells was measured in the presence of nine different concentrations: 0,0.03,0.1,0.3,1,3,10,30, and 100 uM after 48 hours; assay type: functional, cell-based; settings: Mus musculus, L1210, 48 h
Summary of the method: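 L1210 leukemia cells were kept in log growth in RPMI-1640 with 10% FBS, HEPES-MOPS and 1 mM aminoguanidine at 37 °C under 5% CO2. Cultures at 0.5-1.0 × 10^5 cells/mL were dosed with filtered aqueous compound and counted by Coulter counter at 48 h, then reseeded and counted again at 96 h.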

L1210 [29] = experiment: Spermine(SPM) levels in L1210 cells after 48 hr of treatment with the compound at the dose of 100 uM; assay type: functional, Mus musculus
Summary of the method: as §1

[30] = in the assay text read “1 uM” for “10 uM”

Activity [1]	Activity [3]	IC50 (L1210 [5])	IC50 (L1210 [12])	Compound	Activity (L1210 [2])	Activity (L1210 [7])	Activity (L1210 [8])	Ki (L1210 [10])	Activity (L1210 [11])	further results
52	17	2 µM	0.06 µM	CCNCC[C@H](O)CNCCCCNC[C@@H](O)CCNCC [IVOSPEMIN]	3	114	53	2.4 µM	4	Activity (L1210 [4]): 11; Activity (L1210 [6]): 3; Activity (L1210 [9]): 62
68	55	40 µM	0.08 µM	CCNCC[C@@H](O)CNCCCCNC[C@H](O)CCNCC		102		1.7 µM		Activity (L1210 [13]): 104; Activity (L1210 [14]): 4; Activity (L1210 [15]): 13; Activity (L1210 [16]): 107; Activity (L1210 [17]): 19; Activity (L1210 [18]): 5
	35			CCNC[C@@H](O)CNCCCNC[C@H](O)CNCC						
41	7			CCNCCCCNCCCCNCCCCNCC [DIETHYLHOMOSPERMINE]	3	110	57		1	Activity (L1210 [19]): 110; Activity (L1210 [20]): 91; Activity (L1210 [21]): 101; Activity (L1210 [22]): 97; Activity (L1210 [23]): 49; Activity (L1210 [24]): 40
	61			CCNC[C@H](O)CNCCCNC[C@@H](O)CNCC						
42	7			CCNCCCNCCCNCCCNCC [BIS(ETHYL)NORSPERMINE]						Activity (L1210 [25]): 6; Activity (L1210 [26]): 0; Activity (L1210 [27]): 1470; IC50 (L1210 [28]): 20 µM; Activity (L1210 [2]; [30]): 66; Activity (L1210 [29]): 30; Activity (L1210 [8]; [30]): 94; Activity (L1210 [11]; [30]): 46
